Converted amounts (≈) assume the structure as drawn. “And” between values parts separate entries of the source, which are not always exact repeats. Equal values may be shown once. One block for each compound: values may come before it.
What was measured:
[1] = biological target: T1, Intercellular adhesion molecule 1 (Homo sapiens, UniProt P05362); assay: In vitro inhibitory potency compared to IL1-beta induced Intercellular adhesion molecule-1 in human endothelial cells (ELISA assay); format: cell-based, Endothelial cell
Summary of the method: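 Primary HUVECs seeded at 5 × 10^4 cells/mL in EBM/2% FBS with EGF, bovine brain extract and gentamicin. Compound added next day for 24 h at 37 °C, then inducer (IL-1β or PMA, level not stated) for 6 h at 37 °C. Whole-cell ELISA used mouse monoclonal anti-ICAM-1 or anti-VCAM-1, HRP donkey anti-mouse IgG and OPD, read at 490 nm. Run in triplicate.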

Mus musculus [2] = assay: Efficacy in lavage cells at 3 mg/kg of oral dosing in an inhaled allergen-induced cell influx in 7 mice.; format: functional
Summary of the method: (§1)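 Mouse inhaled-allergen model. Compounds or vehicle (0.2% methylcellulose) given orally 18 h and 1 h before the first of two allergen inhalations. Lungs lavaged 24-27 h after the first inhalation. Read-outs were lavage cell count (no./µL), neutrophil and eosinophil percentages, and soluble ICAM-1 in serum and BAL 24 h after antigen. Values are mean ± SE.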

Mus musculus [3] = assay: Efficacy in serum sICAM-1 at 3 mg/kg of oral dosing in an inhaled allergen-induced cell influx in 7 mice.; format: functional; summary of the method: as §1
Mus musculus [4] = assay: % Efficacy in eosinophils at 30 mg/kg of oral dosing in an inhaled allergen-induced cell influx in 6 mice.; format: functional, Eosinophil; summary of the method: as §1
Mus musculus [5] = assay: Efficacy in serum sICAM-1 at 30 mg/kg of oral dosing in an inhaled allergen-induced cell influx in 6 mice.; format: functional; summary of the method: as §1
Mus musculus [6] = assay: Efficacy in lBAL sICAM-1 at 0.3 mg/kg of oral dosing in an inhaled allergen-induced cell influx in 7 mice.; format: functional; summary of the method: as §1
E-selectin [7] = biological target: T2, E-selectin (Homo sapiens, UniProt P16581); assay: In vitro inhibitory potency compared to IL1-beta induced Selectin E in human endothelial cells (ELISA assay); format: cell-based, Endothelial cell
T2 sequence (P16581 whole entry): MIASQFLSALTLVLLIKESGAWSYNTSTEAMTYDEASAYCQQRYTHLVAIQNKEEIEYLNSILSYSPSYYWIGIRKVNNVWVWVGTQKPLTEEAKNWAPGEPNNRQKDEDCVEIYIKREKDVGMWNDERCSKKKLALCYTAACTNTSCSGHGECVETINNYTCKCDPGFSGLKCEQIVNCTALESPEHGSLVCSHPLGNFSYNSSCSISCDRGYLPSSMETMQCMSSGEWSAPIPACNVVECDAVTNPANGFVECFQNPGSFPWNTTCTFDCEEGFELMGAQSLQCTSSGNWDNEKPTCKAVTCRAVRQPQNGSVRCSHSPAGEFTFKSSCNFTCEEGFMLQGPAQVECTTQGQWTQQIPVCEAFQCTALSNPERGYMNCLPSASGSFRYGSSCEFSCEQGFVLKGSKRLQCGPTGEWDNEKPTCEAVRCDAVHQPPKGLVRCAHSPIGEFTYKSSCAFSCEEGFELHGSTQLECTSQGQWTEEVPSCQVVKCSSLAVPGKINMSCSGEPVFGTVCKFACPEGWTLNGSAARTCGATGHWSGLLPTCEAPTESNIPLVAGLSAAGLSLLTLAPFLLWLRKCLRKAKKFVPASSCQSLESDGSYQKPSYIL
Summary of the method: (§2)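 Whole-cell ELISA on primary HUVECs plated at 5 × 10^4 cells/mL in EBM/2% FBS with growth supplements. Compound preincubated 24 h at 37 °C, then inducer added (TNFα at 5 ng/mL final, or IL-1β or PMA in its place) for 6 h at 37 °C. Mouse monoclonal anti-E-selectin, anti-ICAM-1 or anti-VCAM-1 was applied overnight at 4 °C, then HRP anti-mouse IgG. Detection with OPD, A490. Triplicate assays.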

Mus musculus [8] = assay: % Efficacy in neutrophils at 3 mg/kg of oral dosing in an inhaled allergen-induced cell influx in 7 mice.; format: functional; summary of the method: as §1
E-selectin [9] = biological target: T2, E-selectin; assay: Inhibition of selectin E in human endothelial cells; format: cell-based, Endothelial cell; summary of the method: as §2
Mus musculus [10] = assay: Efficacy in lBAL sICAM-1 at 3 mg/kg of oral dosing in an inhaled allergen-induced cell influx in 7 mice.; format: functional; summary of the method: as §1
[11] = biological target: T1, Intercellular adhesion molecule 1; assay: In vitro inhibitory potency compared to PMA induced Intercellular adhesion molecule-1 in human endothelial cells (ELISA assay); format: cell-based, Endothelial cell; summary of the method: as §2
Mus musculus [12] = assay: Efficacy in lBAL sICAM-1 at 30 mg/kg of oral dosing in an inhaled allergen-induced cell influx in 6 mice.; format: functional; summary of the method: as §1
Mus musculus [13] = assay: Efficacy in serum sICAM-1 at 0.3 mg/kg of oral dosing in an inhaled allergen-induced cell influx in 7 mice.; format: functional; summary of the method: as §1
Mus musculus [14] = assay: % Efficacy in neutrophils at 30 mg/kg of oral dosing in an inhaled allergen-induced cell influx in 6 mice.; format: functional; summary of the method: as §1
[15] = biological target: T3, E-selectin (Homo sapiens) (UniProt P16581); assay: In vitro inhibitory potency compared to PMA induced Selectin E expression in human endothelial cells (ELISA assay) at 1 uM; format: cell-based; details: Endothelial cell
T3 sequence (whole entry): T2 sequence (P16581 whole entry)
Summary of the method: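 HUVEC whole-cell ELISA with PMA substituted for TNFα as inducer. Compound preincubated 24 h at 37 °C, then 6 h induction at 37 °C. E-selectin detected with mouse monoclonal antibody and HRP anti-mouse IgG, OPD development, A490. Value given as percent inhibition at a single concentration of 1 µM.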

[16] = biological target: T1, Intercellular adhesion molecule 1; assay: In vitro inhibitory potency compared to TNF-alpha induced Intercellular adhesion molecule-1 in human endothelial cells (ELISA assay); format: cell-based, Endothelial cell
Summary of the method: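 Primary HUVECs seeded at 5 × 10^4 cells/mL in EBM/2% FBS with supplements. After 24 h of compound at 37 °C, TNFα was added to 5 ng/mL final for 6 h at 37 °C. Cell-surface ICAM-1 was detected with a mouse monoclonal antibody, then HRP anti-mouse IgG and OPD, with absorbance at 490 nm. Triplicate determinations.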

E-selectin [17] = biological target: T2, E-selectin; assay: In vitro inhibitory potency compared to TNF-alpha induced Selectin E expression in human endothelial cells (ELISA assay); format: cell-based, Endothelial cell; summary of the method: as §2
Mus musculus [18] = assay: Efficacy in lavage cells at 0.3 mg/kg of oral dosing in an inhaled allergen-induced cell influx in 7 mice.; format: functional; summary of the method: as §1
Mus musculus [19] = assay: % Efficacy in neutrophils at 0.3 mg/kg of oral dosing in an inhaled allergen-induced cell influx in 7 mice.; format: functional; summary of the method: as §1
[20] = Solubility in pH 7.4 buffer.; format: physicochemical
[21] = biological target: T1, Intercellular adhesion molecule 1; assay: Inhibition of intercellular adhesion molecule-1 (ICAM1) in human endothelial cells; format: cell-based, Endothelial cell; summary of the method: as §2
Mus musculus [22] = assay: % Efficacy in eosinophils at 0.3 mg/kg of oral dosing in an inhaled allergen-induced cell influx in 7 mice.; format: functional, Eosinophil; summary of the method: as §1
Mus musculus [23] = assay: % Efficacy in eosinophils at 3 mg/kg of oral dosing in an inhaled allergen-induced cell influx in 7 mice.; format: functional, Eosinophil; summary of the method: as §1
[24] = Toxicity in HUVEC cell lysates.; format: cell-based, Lysate; details: human
Mus musculus [25] = assay: % Efficacy in eosinophils at 30 mg/kg of oral dosing in an inhaled allergen-induced cell influx in mice.; format: functional, Eosinophil; summary of the method: as §1
Mus musculus [26] = assay: Efficacy in lavage cells at 30 mg/kg of oral dosing in an inhaled allergen-induced cell influx in mice.; format: functional; summary of the method: as §1
Mus musculus [27] = assay: % Efficacy in neutrophils at 30 mg/kg of oral dosing in an inhaled allergen-induced cell influx in mice.; format: functional; summary of the method: as §1
Mus musculus [28] = assay: Efficacy in lBAL sICAM-1 at 30 mg/kg of oral dosing in an inhaled allergen-induced cell influx in mice.; format: functional; summary of the method: as §1
Mus musculus [29] = assay: Efficacy in serum sICAM-1 at 30 mg/kg of oral dosing in an inhaled allergen-induced cell influx in mice.; format: functional; summary of the method: as §1

T1 sequence (P05362 whole entry): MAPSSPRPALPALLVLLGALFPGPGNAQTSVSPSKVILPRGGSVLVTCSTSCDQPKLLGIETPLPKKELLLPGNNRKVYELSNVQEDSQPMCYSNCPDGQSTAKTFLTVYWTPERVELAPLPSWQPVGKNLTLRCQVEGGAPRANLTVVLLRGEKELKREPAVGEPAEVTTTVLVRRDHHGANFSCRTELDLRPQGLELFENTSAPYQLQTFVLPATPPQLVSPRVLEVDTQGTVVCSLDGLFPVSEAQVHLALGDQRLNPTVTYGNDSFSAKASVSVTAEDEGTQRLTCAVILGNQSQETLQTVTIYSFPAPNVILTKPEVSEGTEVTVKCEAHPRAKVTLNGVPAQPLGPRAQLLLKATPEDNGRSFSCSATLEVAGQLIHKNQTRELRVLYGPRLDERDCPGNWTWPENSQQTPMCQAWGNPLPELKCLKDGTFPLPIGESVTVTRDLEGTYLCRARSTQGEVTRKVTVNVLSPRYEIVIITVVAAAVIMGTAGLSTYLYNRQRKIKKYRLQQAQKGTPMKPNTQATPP

IC50 [1]: 3 nM
IC50 (E-selectin [7]): 6 nM
IC50 (E-selectin [9]): 4 nM
IC50 [11]: 6 nM
inhibition [15]: 48%
IC50 [16]: 3 nM
IC50 (E-selectin [17]): 4 nM
solubility [20]: 0.46 µg/mL (≈ 1.32 µM)
IC50 [21]: 5 nM
SMILES: NC(=O)c1cc2c(Oc3ccc(Br)cc3)cncc2s1
Efficacy (Mus musculus [2]): 319 number ul-1
Efficacy (Mus musculus [3]): 21.3 µg/mL
Efficacy (Mus musculus [4]): 8% and 9%
Efficacy (Mus musculus [5]): 18.8 µg/mL and 18.5 µg/mL
Efficacy (Mus musculus [6]): 2.67 µg/mL
Efficacy (Mus musculus [8]): 60%
Efficacy (Mus musculus [10]): 2.68 µg/mL
Efficacy (Mus musculus [12]): 1.74 µg/mL and 1.99 µg/mL
Efficacy (Mus musculus [13]): 20.7 µg/mL
Efficacy (Mus musculus [14]): 38% and 57%
Efficacy (Mus musculus [18]): 282 number ul-1
Efficacy (Mus musculus [19]): 44%
Efficacy (Mus musculus [22]): 19%
Efficacy (Mus musculus [23]): 14%
IC50 [24]: > 100000 nM

SMILES: CNC(=O)c1cc2c(Oc3ccc(C(F)(F)F)cc3)cncc2s1
Efficacy (Mus musculus [25]): 10%
Efficacy (Mus musculus [26]): 107 number ul-1
Efficacy (Mus musculus [27]): 48%
Efficacy (Mus musculus [28]): 1.89 µg/mL
Efficacy (Mus musculus [29]): 19.6 µg/mL

From ChEMBL document CHEMBL1134459 (J Med Chem, 2001)
